An excerpt weighted towards active compounds, which were near 4.6% of everything screened.
TAAR1 ag – human TAAR1 agonism. CHO RD-HGA16 TAAR1, Fluo-8 calcium fluorescence; vehicle wells 0%, saturating PEA agonist 100%. activation, % at 3 µM. AID 624467. 360,000 compounds, 0.99% hits;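 active = activation above the mean activation of all test compounds in the run plus 3 SD, cut at about 38% in these data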
Target sequence (Q96RJ0 whole entry, looked up): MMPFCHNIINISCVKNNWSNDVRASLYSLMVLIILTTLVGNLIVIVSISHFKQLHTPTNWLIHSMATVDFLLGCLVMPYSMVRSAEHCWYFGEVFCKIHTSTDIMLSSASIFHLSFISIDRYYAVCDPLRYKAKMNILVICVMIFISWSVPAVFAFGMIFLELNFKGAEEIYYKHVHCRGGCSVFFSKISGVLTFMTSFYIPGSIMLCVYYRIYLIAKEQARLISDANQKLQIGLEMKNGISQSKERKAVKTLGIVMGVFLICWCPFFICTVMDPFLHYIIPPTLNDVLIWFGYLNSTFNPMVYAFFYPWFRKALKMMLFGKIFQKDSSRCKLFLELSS
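Repeats: no replicates (n 1) | Material: CHO-derived RD-HGA16 cells with stable Gα16 and human TAAR1 | Technique: Kinetic Fluo-8 calcium fluorescence | Schedule: 17-24 h seeding, 75 min 37 °C dye, 30 min RT | Evaluation: % activation from peak over basal fluorescence ratio, DMSO-to-PEA scaled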
CHO parental Ca – counter-screen for OX1R antagonists: effect in parental CHO cells; parental CHO-K1, ATP-induced calcium, Fluo-8 fluorescence; inhibition, % at 5.6 µM; 330,000 compounds, 0.63% hits;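 active = inhibition above that plate's mean sample inhibition plus 3 SD, cut at about 26% in these data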;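 also: 0% = ATP-challenged DMSO wells and 100% = DMSO wells without ATP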
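test system = CHO parental line | reagent = ATP stimulus | measured by = intracellular calcium via Fluo-8 no-wash fluorescent dye | control set = ATP and no-ATP DMSO wells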
GPR7 antag – human neuropeptides B/W receptor 1 antagonism; GPR7-expressing cells, fluorescence antagonist assay; inhibition, % at 4.4 µM; 290,000 compounds, 1.1% hits; AID 1861; in the data active = inhibition above about 16%, passing the limit was not always enough;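 also: cells stimulated with the agonist NPW; 0% = agonist with vehicle and 100% = vehicle without agonist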
Target sequence (P48145 whole entry, looked up): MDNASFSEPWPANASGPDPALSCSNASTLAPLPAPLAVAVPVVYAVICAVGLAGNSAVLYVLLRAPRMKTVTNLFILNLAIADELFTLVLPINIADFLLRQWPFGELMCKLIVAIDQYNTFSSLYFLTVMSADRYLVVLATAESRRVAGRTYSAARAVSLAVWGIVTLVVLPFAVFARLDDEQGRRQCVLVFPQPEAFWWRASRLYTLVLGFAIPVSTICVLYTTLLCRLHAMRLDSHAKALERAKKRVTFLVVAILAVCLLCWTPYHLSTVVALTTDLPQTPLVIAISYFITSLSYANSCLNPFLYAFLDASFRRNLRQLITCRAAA
OX1R antag-1 – human HCRTR1 antagonism; inhibition, % at 5 µM; CHO/OX1R cells, Fluo-8 calcium fluorescence, orexin A; O43613; 330,000 compounds, 0.43% hits;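 active = inhibition above its plate's threshold, mean inhibition of all tested compounds on the plate plus 3 SD, cut at about 37% in these data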;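 also: 0% = orexin A challenge wells and 100% = SB-334867-A antagonist wells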
TAAR1 antagonist – human TAAR1 antagonism | Q96RJ0 | CHO RD-HGA16 TAAR1, Fluo-8 calcium fluorescence, antagonist | inhibition, % at 3 µM | 360,000 compounds, 1.5% hits;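 active = inhibition above a per-plate cutoff, the mean inhibition of test compounds on that plate plus 3 SD, cut at about 49% in these data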;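 also: 0% = DMSO plus EC80 beta-PEA response and 100% = DMSO alone without agonist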
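Test system: CHO RD-HGA16 cells bearing hTAAR1 | Reagent: β-PEA, EC80 | Compound dosing: 3 µM, single point | Schedule: Dye loading 75 min at 37 °C, then 30 min room temperature | Signal: Calcium fluorescence with Fluo-8 | Evaluation: Percent inhibition of PEA-evoked calcium signal, max/basal emission ratio | Control set: DMSO-only wells and EC80 β-PEA-stimulated wells | Repeats: Singlicate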
OX1R antag-2 – blocks the human orexin 1 receptor. O43613. OX1R-expressing cells, FRET antagonist read-out. inhibition, % at 6.6 µM. 330,000 compounds, 1.8% hits; in the data active = inhibition mostly above about 38%, no sharp cut-off; inactive = mostly below about 40%;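 also: 0% = agonist challenge alone and 100% = reference antagonist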
TAAR1 nonsel count – nonselective antagonism, TAAR1 counter-screen; shares compounds with TAAR1 antagonist; counterscreen cell line, calcium fluorescence, antagonist mode; inhibition, % at 3 µM; 2,400 compounds, 77% hits; in the data active = inhibition above about 22%;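 also: CHO-Ga16 host cells stimulated with ATP at an EC80 level; 0% = agonist EC80 plus vehicle and 100% = vehicle without agonist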
TAAR1 antag conf – confirmation of human TAAR1 antagonists; 2,400 compounds, 40% hits; inhibition, % at 3 µM; TAAR1-expressing cells, fluorescence antagonist read-out; shares compounds with TAAR1 antagonist; in the data active = inhibition above about 49%;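 also: CHO-Ga16 host cells challenged with agonist PEA near its EC80; 0% = agonist at EC80 plus vehicle and 100% = vehicle with no agonist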
Ga16 nonsel ag – nonselective Ga16 agonist in TAAR1 antagonist counter-screen | shares compounds with TAAR1 antagonist | Ga16-expressing cells, calcium fluorescence, agonist counterscreen | activation, % at 3 µM | 2,400 compounds, 18% hits | AID 651953; in the data active = activation above about 12%;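 also: 0% = vehicle wells and 100% = saturating stimulus response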
TAAR1 ag counter – activates human TAAR1 in antagonist counter-screen | shares compounds with TAAR1 antagonist | hTAAR1 cell line, fluorescence activation, agonist mode | activation, % at 3 µM | 2,400 compounds, 2% hits; in the data active = activation above about 37%;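 also: CHO cells stably expressing TAAR1 with calcium dye readout; 0% = DMSO vehicle and 100% = full agonist response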
* = called active by the depositor.

For O=C(COc1ccc(Cl)cc1)Nc1cccc(-c2ccc(N3CCOCC3)nn2)c1 the results were TAAR1 ag 13.0, CHO parental Ca -3.9, OX1R antag-1 -25.4, TAAR1 antagonist 68.1*, OX1R antag-2 5.8, TAAR1 nonsel count 32.5*, TAAR1 antag conf 44.7, Ga16 nonsel ag 7.2 and TAAR1 ag counter 3.8.
For COc1ccccc1N(CC(=O)NCCSCc1ccccc1)S(=O)(=O)c1ccc(C)cc1 the results were TAAR1 ag -0.8, CHO parental Ca -11.7, GPR7 antag -7.5, OX1R antag-1 9.9, TAAR1 antagonist 46.9 and OX1R antag-2 40.1.
`COc1cc(NC(=O)c2ccccc2OCc2ccccc2)cc(OC)c1OC` gave TAAR1 ag 6.9, CHO parental Ca -14.3, GPR7 antag 3.2, OX1R antag-1 -14.1, TAAR1 antagonist 61.4*, OX1R antag-2 44.5*, TAAR1 nonsel count 19.7, TAAR1 antag conf 46.6, Ga16 nonsel ag 8.1 and TAAR1 ag counter 9.2.
For COc1ccc(/C=N/NC(=O)c2nnn(-c3nonc3N)c2CN(C)C2CCCCC2)cc1 the results were TAAR1 ag 2.1, CHO parental Ca -13.4, GPR7 antag 2.1, OX1R antag-1 25.8, TAAR1 antagonist -4.0 and OX1R antag-2 5.8.
O=C(COC(=O)[C@@H]1CC(O)CN1S(=O)(=O)c1ccccc1[N+](=O)[O-])Nc1ccc2ccccc2c1 (stereo not given in full) was read as TAAR1 ag 25.4, CHO parental Ca 1.2, GPR7 antag 4.3, OX1R antag-1 0.2, TAAR1 antagonist 67.8*, OX1R antag-2 12.0, TAAR1 nonsel count 40.6*, TAAR1 antag conf 49.7*, Ga16 nonsel ag 15.7* and TAAR1 ag counter 12.7.
Screening Cc1ccc(S(=O)(=O)N(C)c2ccc(OCC(=O)Nc3ccc(S(C)(=O)=O)cc3)cc2)cc1 returned TAAR1 ag 13.5 and TAAR1 antagonist 35.8.
`COc1ccccc1N(CC(=O)Nc1cccnc1)S(=O)(=O)c1ccccc1` gave TAAR1 ag 2.5, CHO parental Ca -17.5, GPR7 antag -9.1, OX1R antag-1 -43.2, TAAR1 antagonist 0.1 and OX1R antag-2 0.6.
Screening COc1ccc(CNn2c(-c3cccc(C)c3)nc3ccccc3c2=O)cc1OC returned TAAR1 ag 17.2, CHO parental Ca -9.2, GPR7 antag -22.2, OX1R antag-1 -28.4, TAAR1 antagonist 58.7*, OX1R antag-2 20.9, TAAR1 nonsel count 24.3*, TAAR1 antag conf 46.6, Ga16 nonsel ag 5.6 and TAAR1 ag counter 3.5.
Screening Cc1ccc(C(C)NC(=O)c2ccncc2)c(C)c1 (stereo not given) returned TAAR1 ag 2.9, CHO parental Ca -2.7, GPR7 antag -6.1, OX1R antag-1 -15.7, TAAR1 antagonist -0.7 and OX1R antag-2 6.0.
For COc1ccccc1Nc1ncc(C(=O)N2CCN(Cc3ccc(OC)c(OC)c3OC)CC2)c2ccccc12 the results were TAAR1 ag 9.2, CHO parental Ca -8.8, GPR7 antag -2.0, OX1R antag-1 -36.7, TAAR1 antagonist 70.7*, OX1R antag-2 11.5, TAAR1 nonsel count 26.7*, TAAR1 antag conf 45.0, Ga16 nonsel ag 4.7 and TAAR1 ag counter 4.3.
O=C(Nc1ccccc1)c1ccc(-c2ccccc2Cl)o1 was read as TAAR1 ag 6.8, CHO parental Ca -7.5, GPR7 antag 3.5, OX1R antag-1 -23.1, TAAR1 antagonist 1.1 and OX1R antag-2 32.9.
For COc1ccc(-n2nc(C(=O)NCC(=O)N3CCC(C)CC3)c3ccccc3c2=O)cc1Cl the results were TAAR1 ag 3.4, CHO parental Ca -23.2, GPR7 antag 8.2, OX1R antag-1 -125.3, TAAR1 antagonist 48.6*, OX1R antag-2 15.1, TAAR1 nonsel count 17.3, TAAR1 antag conf 34.7, Ga16 nonsel ag 5.4 and TAAR1 ag counter 1.5.
For O=C(NC1CC1)C1=C[C@H](c2csc3ccccc23)C[C@H](OCc2ccc(CO)cc2)O1 the results were TAAR1 ag 34.3, CHO parental Ca -17.1, OX1R antag-1 -23.9, TAAR1 antagonist 57.6*, OX1R antag-2 12.1, TAAR1 nonsel count 26.5*, TAAR1 antag conf 43.6, Ga16 nonsel ag 16.1* and TAAR1 ag counter 23.4.
O=C(C1=C[C@@H](c2csc3ccccc23)C[C@@H](OCc2ccc(CO)cc2)O1)N1CCOCC1 was read as TAAR1 ag 31.7, CHO parental Ca -1.1, GPR7 antag -6.0, OX1R antag-1 -2.1, TAAR1 antagonist 56.8*, OX1R antag-2 21.9, TAAR1 nonsel count 26.5*, TAAR1 antag conf 35.0, Ga16 nonsel ag 6.2 and TAAR1 ag counter 5.6.
O=C1c2ccccc2C(Nc2ccc3c(c2)OCCO3)N1c1ccc(Cl)cn1 (stereo not given) was read as TAAR1 ag 2.1, CHO parental Ca -10.7, GPR7 antag -4.7, OX1R antag-1 -29.3, TAAR1 antagonist 50.5*, OX1R antag-2 20.0, TAAR1 nonsel count 23.4*, TAAR1 antag conf 37.9, Ga16 nonsel ag 2.0 and TAAR1 ag counter 2.8.
C=CCn1c(=NC(=O)c2cccc(N3C(=O)CCC3=O)c2)sc2cccc(OC)c21 was read as TAAR1 ag 17.5, CHO parental Ca -11.5, GPR7 antag -18.8, OX1R antag-1 0.7, TAAR1 antagonist 73.9*, OX1R antag-2 45.9, TAAR1 nonsel count 26.8*, TAAR1 antag conf 52.4*, Ga16 nonsel ag 10.7 and TAAR1 ag counter 10.5.
For CC(=O)Nc1ccccc1OC(C)C(=O)NC(C)c1ccc(F)cc1 (stereo not given) the results were TAAR1 ag 14.8, CHO parental Ca -22.9, GPR7 antag -2.2, OX1R antag-1 -58.0, TAAR1 antagonist -0.5 and OX1R antag-2 11.7.
For Cc1cc(C)cc(OCC(=O)Nc2cccc(-c3nc4ncccc4o3)c2)c1 the results were TAAR1 ag 7.5, CHO parental Ca -0.6, GPR7 antag -14.2, OX1R antag-1 -22.3, TAAR1 antagonist 70.4*, OX1R antag-2 19.4, TAAR1 nonsel count 30.8*, TAAR1 antag conf 58.0*, Ga16 nonsel ag 9.5 and TAAR1 ag counter 13.1.
Screening Cn1cc(CN2CCCC(C(=O)Nc3cccc(-n4cccn4)c3)C2)cn1 (stereo not given) returned TAAR1 ag 0.5, CHO parental Ca -23.6, GPR7 antag 0.2, OX1R antag-1 -20.5, TAAR1 antagonist -18.6 and OX1R antag-2 1.7.

Source: PubChem BioAssay (The Scripps Research Institute Molecular Screening Center)
